Test system: MS2 coat protein
Assay: apparent Kd, MS2 coat protein; higher = weaker binding; RNA-MaP array; FMN 200 µM where present
In short: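 Stalled E. coli RNA polymerase transcribed the designs on Illumina sequencing-chip clusters. SNAP-549-labelled MS2 coat protein was titrated from 0.7 or 1.5 nM, doubling to 3 µM, without and then with constant ligand, in 100 mM Tris-HCl pH 7.5, 80 mM KCl, 4 mM MgCl2, BSA, DTT, yeast tRNA and Tween-20. Per-cluster binding curves were fitted to green signal normalised to red-channel RNA signal and control-cluster median Fmax. The apparent Kd is the median of the filtered fits.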

[1] = designed as: ON switch for flavin mononucleotide, no ligand
[2] = ligand present: flavin mononucleotide, designed as: ON switch for flavin mononucleotide
[3] = designed as: OFF switch for flavin mononucleotide, no ligand
[4] = ligand present: flavin mononucleotide, designed as: OFF switch for flavin mononucleotide

| Sequence | apparent Kd [1] | apparent Kd [2] | apparent Kd [3] | apparent Kd [4] |
| --- | --- | --- | --- | --- |
| ACAUACUUUCGAGGAUAUCGGUGAUAAAUUUUACGAGAAGGCGAUAAAAGAUAUAAUCUUAUAAACAUGAGGAUCACCCAUGUA | 25.5 nM | 23.9 nM |  |  |
| AUGCCCUGAGGAUAUCUCAUCUCGCACAUGAGGAUCACCCAUGUUCUUCUCUGGGUUUCGAGAGAAGGCAGGCCUA |  |  | 701 nM | 366 nM |
| UUAUUAUGUGUAGGAUAUGCAUAUUCUUAUUAUGCAGAAGGACAUGAGGAUCACCCAUGUAUAUUAUUAUUAUAUAUUAUAUAU |  |  | 14.6 nM | 13.1 nM |
| AGUAAGAUGCAGAAGGUGUCAGCUAGUGCUACGACAUGAGGAUCACCCAUGUACUAGAAACAGUACAAGGAUAUGCAUCUUACA | 56.8 nM | 8.32 nM |  |  |
| UAAUAAUAGUGAGGAUAUAGUUAUUAUAAUAUACUAGAAGGUACACAUGAGGAUCACCCAUGUUUUAUAAUUUGUAAUUUAAAU |  |  | 23.2 nM | 20.5 nM |
| CUGAGCUGAGGAUAUACAUGAGGAUCACCCAUGUGUUAGAGCUUGCGUACAGGCAGAUGUAGAAGGCAGUUCGG |  |  | 17.4 nM | 49.7 nM |
| GUCAGCUCGUGAGGAUAUACAUGUGCUGGAUACAGCACUAAAGUUUUCACAUGAGGAUCACCCAUGUAGAAGGCACGAGCUGAU |  |  | 15.3 nM | 33.9 nM |
| AAAUUGUGAGGAUAUUCGAUGUACUCGGAGACGAGUAUAUCGGAGAAGGCACAUGAGGAUCACCCAUGUUCCUU |  |  | 17.6 nM | 92.6 nM |
| UCAGUAGAGUCAGGAUAUACGAAAGAAGAUCCUUACAUGAGGAUCACCCAUGUAGAAGGGACUCUACUGUAAGUCGGAAACGAC |  |  | 129 nM | 192 nM |
| ACGAAAACACAAAUGUUCCACGGUGCAGAAGGGUCCCUCACAUGAGGAUCACCCAUGUAACUCGGACAGGAUAUGCUUUUGGGA | 380 nM | 11.4 nM |  |  |
| GUUUCACAUGAGGAUCACCCAUGUGAGGAUAUGGAUUCGCUGGCCGUAGCCAGUGGAUCCAGAAGGCGCAUGAU |  |  | 35.7 nM | 44 nM |
| UUACUUUUACAGAAGGUUUAAUAAUAUAUAAGAGAAGGAUAUGUAACAUGAGGAUCACCCAUGUUUCACCCAUAUGAGGAUCAU |  |  | 8.12 nM | 7.78 nM |
| GCCAACUCGUGAGGAUAUGGCACCUUAUUGGUGCCAGAAGGCAUGUCAAUUGACAUGAGGAUCACCCAUGUAUUAUAGUUGGCA | 563 nM | 88.2 nM |  |  |
| ACCUCACAUGAGGAUCACCCAUGUCAGGAUAUCUAUUAUUGCAGCGUUCCCGUCGCUGAGAGAAGGGACAUUAA |  |  | 14 nM | 16.8 nM |
| AUGAAGAGGCAAGGAUAUCGAGUGCUGGGCCUAUACAUGAGGAUCACCCAUGUCCUGGCAGGACGUGAGAAGGUGUAUCUAAUA | 217 nM | 343 nM |  |  |
| ACAUGAGGAUCACCCAUGUGAAAAGAAUGGCUGACACAGAGAUAGGAUAUAUGUGCAUAUCUAACGUAGAAGGGUCAUGACUGG |  |  | 33.3 nM | 36.4 nM |
| UAUAUAUAGUAAGGAUAUGUAUUAAUUUUAUCAACAGAAGGUACUGACAUGAGGAUCACCCAUGUUUUAGUGUGGGCAUGUAGA |  |  | 84 nM | 109 nM |
| UAUAUUUAUGUAGGAUAUGGUAUAUAAAAUAUACCAGAAGGACAUGAGGAUCACCCAUGUAUGAAAUUCCAUAAUUACCGUGUA |  |  | 9.98 nM | 11.3 nM |
| UUAUUUUUACAGAAGGUUUAAUAAUAUGUAUGAGAAGGAUAUGUAACAUGAGGAUCACCCAUGUUUCAUCUAUAUGAGGAUCAU |  |  | 6.61 nM | 5.57 nM |
| UAGACGUUGCAGAAGGUUAUUUUUAUAACGUGCCACUUGACAUGAGGAUCACCCAUGUAAUUGAUGAAGGAUAUGCAACGGUAG |  |  | 6.34 nM | 5.83 nM |
| UAUAUGUCAGGAUAUCGAUUGGAGCGGAAUUUAGCUUUGGUCGAGAAGGGACAUGAGGAUCACCCAUGUUCAAC |  |  | 19.8 nM | 37.8 nM |

From the EternaBench riboswitch data
